An excerpt weighted towards active compounds, which were near 1% of everything screened.
Yeast tox: Inhibits yeast growth, turbidity readout | S. cerevisiae wild-type growth, A595 turbidity, 16 h | growth inhibition, % at 25 µM (by protocol) | 30,000 compounds, 0.3% hits | AID 685;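 active means mutant and wild-type yeast strains alike exhibit over 30% growth inhibition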;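 further: 0% = untreated cell controls and 100% = YPD media blanks without cells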
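System – wild-type and eIF2Bepsilon-R284H mutant S. cerevisiae, screened separately · Measured by – absorbance at 595 nm (turbidity) · Timing – 16 h compound exposure during growth at 30 °C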
eIF2B yeast act: modulators of yeast eIF2B activity; inhibition, % at 25 µM (by protocol); 27,000 compounds, 0.91% hits; S. cerevisiae eIF2B-epsilon R284H, GCN4-lacZ luminescence; AID 688;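 active means mutant luminescence inhibited past about 50% while wild type luminescence and mutant growth stay under set limits, limit read from the data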
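Assay system: yeast eIF2B-epsilon R284H mutant carrying GCN4–beta-galactosidase fusion / Buffer or medium: YPD / Incubation: 16 h growth with compound at 30 °C, 90 min Beta-Glo step / Detection: Beta-Glo luminescence after Z-buffer lysis, growth by 595 nm absorbance / Read-out: % inhibition of reporter signal and growth versus controls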
An asterisk follows results filed as active; x = no result given; ! = a repeat was not active.

SMILES	Yeast tox	eIF2B yeast act
Cc1c(N=Cc2c(O)n(Cc3ccco3)c(=O)c3ccccc23)c(=O)n(-c2ccccc2)n1C	-20	51*!
CCCOc1ccc(N2C(=O)CC(NCc3ccncc3)C2=O)cc1 (stereo not given)	-3	0
Cc1cc(/C=N/n2cnnc2)c(C)n1-c1ccccc1	13	x
CCOc1ccc(C(C)NC(=O)Nc2ccccc2C(=O)OC)cc1 (stereo not given)	10	x
Cc1ccc(C)c(N(CC(=O)NCCC2=CCCCC2)S(C)(=O)=O)c1	15	9
CC(Oc1ccc(C(=O)NC2CCCCC2)cc1)C(=O)O (stereo not given)	1	x
CC1=C(OC(=O)c2ccccc2)C(C)(C)C(c2ccc(Br)cc2)OC1=O (stereo not given)	-5	19
COC(=O)c1cccc(NC(=O)c2ccc(S(=O)(=O)N3CCN(C)CC3)cc2)c1	1	59*
O=C(O)COc1ccc2c3c(c(=O)oc2c1)CCC3	-11	0
COc1ccc(C(=S)N2CCNCC2)cc1	27	18
CCOc1ccc(C2C(C(=O)c3cccs3)=C(O)C(=O)N2CCCn2ccnc2)cc1 (stereo not given)	-38	-13
Cc1cc(NC(=O)c2ccc(NC(=O)CC(C)C)cc2)no1	27	22
CCOC(=O)/C=c1\sc2n(c1=O)CCN=2	-14	38
COc1ccccc1NC(=O)CN(c1ccc(C)cc1)S(=O)(=O)c1c(C)n[nH]c1C	21	19
Fc1cccc(-c2cc3nc(-c4ccccc4)cc(N4CCC5(CC4)OCCO5)n3n2)c1	x	-2
CCCc1cc(=O)[nH]c(SCC(=O)c2cc(C)n(C(C)COC)c2C)n1 (stereo not given)	14	57*
COc1ccc(S(=O)(=O)N(C)CC(=O)Nc2cccc(C(C)=O)c2)cc1Cl	12	-17
CC(=O)Nc1ccc(-n2nnnc2SCC(=O)N2CCN(C(=O)c3ccco3)CC2)cc1	21	15
CCCOc1ccc(C(=O)N2CCCc3ccccc32)cc1	-14	73*
Clc1ccc2nc(CN3CCCc4ccccc43)cn2c1	10	25
N#Cc1c(-c2ccc(Cl)cc2)ccn2nc(C3CCCCC3)nc12	6	17
CCOC(=O)Cc1csc(NC(=O)CCc2ccc(S(=O)(=O)N3CCOCC3)cc2)n1	4	57*
COC(=O)CSc1nc(-c2cccs2)ccc1C#N	x	26
COc1cccc(-c2nc(N3CCCCC3C)c3ccccc3n2)c1O (stereo not given)	-7	56*
COc1ccc(S(=O)(=O)N2CCCCC2C(=O)O)cc1OC (stereo not given)	-4	50*
SMILES	Yeast tox	eIF2B yeast act
COC(=O)CSc1nc(NC#N)nc(NC(C)C)n1	9	4
Cn1c(Cc2ccccc2)nnc1SCC(=O)c1cccs1	1	9
O=C(c1cccs1)N1CCCC1	0	5
COC(=O)CSc1snnc1-c1ccc(Cl)cc1Cl	20	-34
COc1ccc(S(=O)(=O)N2CCC(C(=O)N3CCc4ccccc4C3)CC2)cc1Cl	14	22
Cc1ccc(Cn2nnc3c(=O)n(CC(=O)N4CCCc5ccccc54)cnc32)cc1	9	-4
COc1cc2[nH]c(=S)n(N(C(C)=O)C(C)=O)c(=O)c2cc1OC	27	x
COc1cccc(-c2nc(NCc3ccco3)c3ccccc3n2)c1O	12	22
CCCCCC(=O)N(O)C1CC(=O)N(c2ccccc2)C1=O (stereo not given)	38*	47
CN(C)CCCN1C(=O)C(O)=C(C(=O)c2cccs2)C1c1ccccn1 (stereo not given)	2	44
Cn1c(=O)c2c(nc(Oc3ccc4c(c3)OCO4)n2Cc2ccc(Br)cc2)n(C)c1=O	-42	57*
CCOC(=O)CN(C(=O)Cn1nnc(-c2ccc(OC)cc2)n1)C(C(=O)NC1CCCC1)c1ccc(F)cc1 (stereo not given)	16	17
Cc1c(Cl)cccc1NC(=O)COc1ccc(S(=O)(=O)N2CCOCC2)cc1	-23	x
CCn1c(NCc2ccccc2Cl)nc2ccccc21	5	19
N/C(Cc1ccc([N+](=O)[O-])cc1)=N\OC(=O)c1ccc2ccccc2c1	64*	29
COc1ccc(CNc2cc(C)nc3ncnn23)c(OC)c1	8	17
Cn1nnnc1SCC(=O)N1CCc2ccccc2C1	14	11
CC(=O)Oc1c(Cl)c(N2CCOCC2)c(OC(C)=O)c2ccccc12	0	25
Fc1ccc(Nc2nc(Oc3ccc4c(c3)OCO4)nc(N3CCOCC3)n2)c(F)c1	-67	57*
COc1ccc(CC(=O)Nc2ccc(S(=O)(=O)Nc3cc(C)on3)cc2)cc1	12	14
Cc1c(Cl)cccc1NC(=S)NN1CCOCC1	9	8
CS(=O)(=O)N(CCc1ccccc1)CC(=O)N1CCN(c2ccc(F)cc2)CC1	-3	-16
O=C(NC1CCCCC1)c1ccc(S(=O)(=O)N2CCCC2)cc1	35*	40
CCNC(=O)CC1C(=O)N(c2ccccc2)C(=O)N1CCc1ccc(OC)cc1 (stereo not given)	5	14
CCN(CC)CCNC(=O)Cn1nc(-c2ccccc2)c2ccccc2c1=O	-22	24
SMILES	Yeast tox	eIF2B yeast act
CCOC(=O)N1CCN(C(=O)CC(C(=O)N2CCc3ccccc32)n2ccnc2)CC1 (stereo not given)	13	0
COc1ccc(NS(=O)(=O)c2ccc3oc(SC4CCOC4=O)nc3c2)cc1 (stereo not given)	7	x
CC(O)/C=C/c1ccc2ccccc2n1 (stereo not given)	31*	37
CCC(=O)Nc1ccccc1Nc1cc(C#N)c(C#N)cc1[N+](=O)[O-]	14	12
COc1cc(S(=O)(=O)NCC2CCCO2)ccc1Br (stereo not given)	10	x
Nc1ccc2oc(CCc3ccccc3)nc2c1	-3	53*
COc1ccccc1NC(=S)NNC(=O)c1ccccc1	-8	58*
O=C1NC(NS(=O)(=O)c2ccc(Cl)cc2)(C(F)(F)F)C(=O)N1Cc1cccnc1 (stereo not given)	20	9
Clc1cccc(-c2nn3c(COc4ccccc4)nnc3s2)c1	3	56*
CC(C)C(NC(=O)c1ccccc1)C(=O)NC1=NCCS1 (stereo not given)	14	52*
COC(=O)C1=NN(N=O)C2(CC(=O)N(c3cc(C)cc(C)c3)C2=O)C1 (stereo not given)	43	6
COCCNC(=O)C(OC(=O)CC1Sc2ccccc2NC1=O)c1ccccc1 (stereo not given)	-6	-3
CCOC(=O)c1ccc2c(c1)nc(COc1ccc(OC)cc1)n2CC	16	x
Cc1ccc(-c2cc(-c3ccccc3Cl)[nH]n2)c(O)c1	64*	30
CCc1ccc(C(=O)/C=C/c2ccc([N+](=O)[O-])o2)cc1	66*	x
Cc1[nH][nH]c(=O)c1C(c1ccc(-c2ccc(Cl)c(Cl)c2)o1)c1c(C)[nH][nH]c1=O	46*	14
Cc1cc(C(=O)Nc2nnc(C3CCCCC3)s2)no1	-1	51*
Cc1ccccc1-c1cc(-c2ccccc2O)n[nH]1	18	20
CCn1c(CNc2nc3ccccc3n2C(C)C)nc2ccccc21	8	53*
CCc1nnc(N2C(=O)c3cccc4cccc(c34)C2=O)s1	14	7
O=C1c2cccc3cccc(c23)C(=O)N1c1ccncc1	44*	-56
COC(=O)c1ccc(OCC(=O)c2ccccc2)cc1	5	23
CCC(=O)Nc1c2c(nn1-c1ccc(C)cc1C)CSC2	8	52*
Cc1cc(NC(=O)C2C3C(=O)N(CC4CCCO4)C(C(=O)NCc4ccccc4)C34C=CC2(C)O4)no1 (stereo not given)	31	21
